In general, inhibition refers to the change of the read-out against control, counted positive when it falls. Broadly, the Ki is the dissociation constant of the complex between target and ligand, obtained from inhibition or displacement. Low values mean tighter binding, high ones weaker binding. For orientation: IC50 means the concentration at which inhibition is half-maximal.

The source made the active and inactive calls. No cut-off for these calls is given here.

The species entered for experiment [1] is Cavia porcellus. Briefly: Inhibition of guinea pig complement-mediated immune lysis of sheep red blood cells at 0.1 mM after 12 mins. The essentials: (§1)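 Inhibitor in Tris/Mg/Ca/NaCl/gelatin buffer was preincubated 15 min at 37° with guinea pig complement (1:100 of 200 CH50/ml). Sheep erythrocytes (10^9/ml) presensitized with rabbit hemolysin (1:800) were added, and tubes incubated 12 min at 37°. Cold citrate-saline stopped lysis. Hemoglobin at 524 nm was converted to % inhibition via a complement standard curve, corrected for inhibitor lysis, in duplicate.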

Experiment [2] has as its system Plasma. The experiment in a line: Anticoagulant activity in human plasma assessed as partial thromboplastin time at 5 uM (reference value: 59 +/- 2.6 secs). The format is functional.
Experiment [3] concerns Plasma. The experiment in a line: Anticoagulant activity in human plasma assessed as partial thromboplastin time at 0.1 mM (reference value: 59 +/- 2.6 secs). The format is functional.
For experiment [4], the system named is Plasma. Briefly: Anticoagulant activity in human plasma assessed as partial thromboplastin time at 10 uM (reference value: 59 +/- 2.6 secs). The format is functional.
Experiment [5] concerns the target T1, Prothrombin (Bos taurus, UniProt P00735). The experiment in a line: Inhibition of amidase activity of bovine thrombin using BANA as substrate after 15 to 40 mins.
Experiment [6] is described as follows: Inhibition of bovine trypsin using BANA as substrate after 15 to 30 mins. Set-up: species or system Bos taurus.
The target of experiment [7] is T2, Glandular kallikrein (Sus scrofa, UniProt P00752).
T2 sequence (P00752 whole entry): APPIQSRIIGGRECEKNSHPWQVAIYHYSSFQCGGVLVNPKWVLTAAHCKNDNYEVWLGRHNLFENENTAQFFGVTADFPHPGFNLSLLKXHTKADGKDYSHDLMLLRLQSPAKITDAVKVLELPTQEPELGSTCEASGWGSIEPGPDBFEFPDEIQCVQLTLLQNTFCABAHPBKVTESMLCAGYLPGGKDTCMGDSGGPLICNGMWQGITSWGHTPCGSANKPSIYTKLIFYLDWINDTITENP
Briefly: Inhibition of porcine pancreatic kallikrein using BPPANA as substrate after 15 to 180 mins. The essentials:
(§2)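 Porcine pancreatic kallikrein (635 Frey units/mg) amidase assay, pH 8.1, 37°, 15-180 min. […] Ki came from Dixon plots at two substrate concentrations. Means ± SD, n = 3.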

For experiment [8], the species on record is Cavia porcellus. Briefly: Inhibition of guinea pig complement-mediated immune lysis of sheep red blood cells at 30 uM after 12 mins. The essentials: as §1
For experiment [9], the species on record is Cavia porcellus. The experiment in a line: Inhibition of guinea pig complement-mediated immune lysis of sheep red blood cells at 10 uM after 12 mins. The essentials:
as §1

The next experiment has as its target Prothrombin (Bos taurus) (UniProt P00735). The experiment in a line: Inhibition of bovine thrombin-mediated blood clotting formation in presence of human fibrinogen.
For experiment [10], the target named is T2, Glandular kallikrein. The experiment in a line: Inhibition of porcine pancreatic kallikrein using BANA as substrate after 15 to 180 mins. The method in brief:
as §2

A further experiment concerns Rattus norvegicus. Briefly: Anticoagulant activity in Wistar rat plasma assessed as activation of partial thromboplastin time at 1.9 mg/kg, iv. Type of experiment: functional, organism-based. Further details: dose 1.9 mg/kg. The method in brief:
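Female Wistar rats (about 300 g), anesthetized with sodium pentobarbital 25 mg/kg sc, received inhibitor at 1.9 mg/kg iv. Post-injection plasma was separated by centrifugation. 0.1 ml was mixed with Celite suspension, saline and partial thromboplastin, agitated 3 min at 37°, recalcified with 0.02 M CaCl2, and activated PTT clotting time recorded.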

Experiment [11] has as its target T1, Prothrombin. The experiment in a line: Inhibition of amidase activity of bovine thrombin using BPVANA as substrate after 15 to 40 mins.

In the case of `Cl.N=C(N)c1ccc(OCc2cccc(COc3ccc(C(=N)N)cc3I)c2)c(I)c1`, the inhibition in the experiment listed under Cavia porcellus [1] was more than 50%; in the experiment listed under Cavia porcellus [8] it was 32.6%; in the experiment filed under Cavia porcellus [9], 0%. The APTT in the experiment with Plasma [2] came out at 64 s; with Plasma [3], 369 s; in the experiment on Plasma [4], 70 s. For the same compound, the Ki came out at 1200 nM on Prothrombin [5], 670 nM in [6] and 31 nM on Glandular kallikrein [7].

In the case of `Cl.N=C(N)c1cccc(COc2ccc3cc(OCc4cccc(C(=N)N)c4)ccc3c2)c1`, the IC50 on Prothrombin (Bos taurus) stood at 30000 nM. For the same compound, the inhibition in the experiment listed under Cavia porcellus [1] is more than 50%; in the experiment filed under Cavia porcellus [8], more than 50%; in the experiment filed under Cavia porcellus [9], 11%. Also, the values for the APTT in the experiment on Plasma [2], in the experiment with Plasma [3] and in the experiment on Plasma [4] were 61 s, 277 s and 72 s, respectively. The values for the inhibition constant (Ki) (at Prothrombin [5]; in [6]; at Glandular kallikrein [10]) were 2400 nM, 3200 nM and 5500 nM, respectively.

Take `Cl.N=C(N)c1cccc(OCc2ccc(COc3cccc(C(=N)N)c3)cc2)c1`: at Prothrombin (Bos taurus), the IC50 stood at 13000 nM. Moreover, the inhibition is 19.1% in the experiment filed under Cavia porcellus [1], 14% in the experiment listed under Cavia porcellus [8] and 5.6% in the experiment filed under Cavia porcellus [9]. Further, the APTT is recorded as 80 s in the experiment on Plasma [2], 391 s in the experiment with Plasma [3] and 122 s with Plasma [4]. Moreover, the inhibition constant Ki came to 5000 nM on Prothrombin [5], 6100 nM in experiment [6] and 5800 nM at Glandular kallikrein [10].

Regarding `Cl.N=C(N)c1ccc(OCc2ccc(COc3ccc(C(=N)N)cc3)c3ccccc23)cc1`, the APTT came out at 64 s in the experiment with Plasma [2], 203 s in the experiment on Plasma [3] and 71 s with Plasma [4]. The Ki was 6600 nM at Prothrombin [5], 1900 nM in [6] and 2500 nM at Glandular kallikrein [10]. Moreover, the inhibition in the experiment listed under Cavia porcellus [8] amounted to 10.8%; in the experiment listed under Cavia porcellus [9], 2.9%.

`Cl.N=C(N)c1cccc(OCc2cccc(COc3cccc(C(=N)N)c3)c2)c1`: the IC50 at Prothrombin (Bos taurus) was determined as 6500 nM. In addition, the inhibition in the experiment filed under Cavia porcellus [1] turned out to be 34%; in the experiment listed under Cavia porcellus [8], 13.7%; in the experiment listed under Cavia porcellus [9], 0%. The APTT with Plasma [2] came out at 92 s; in the experiment with Plasma [3], 714 s; in the experiment on Plasma [4], 112 s. Further, the Ki on Prothrombin [5] worked out at 4600 nM; in [6], 3200 nM; on Glandular kallikrein [10], 3400 nM.

In the case of `Cl.N=C(N)c1ccc(OCc2ccc(COc3ccc(C(=N)N)cc3)cc2)cc1`, the IC50 on Prothrombin (Bos taurus) is 17000 nM. Moreover, the inhibition was 25.9% in the experiment listed under Cavia porcellus [1], 0% in the experiment listed under Cavia porcellus [8] and 0% in the experiment listed under Cavia porcellus [9]. Moreover, the values for the APTT in the experiment on Plasma [2], in the experiment with Plasma [3] and in the experiment with Plasma [4] were 147 s, 725 s and 176 s, respectively. Moreover, the Ki at Prothrombin [5] was 3400 nM; in [6], 1300 nM; at Glandular kallikrein [10], 11400 nM. Besides, the result with Rattus norvegicus was inactive.

Consider `Cl.N=C(N)c1ccc(OCc2ccc(COc3ccc(C(=N)N)cc3Br)cc2)c(Br)c1`, for which the APTT with Plasma [2] is reported as 96 s; with Plasma [3] it was 258 s; in the experiment with Plasma [4] it was 110 s. For the same compound, the Ki at Prothrombin [11] worked out at 160 nM; in experiment [6], 1100 nM; at Glandular kallikrein [10], 710 nM.

For the compound `Cl.N=C(N)c1ccc(OCc2cccc(-c3cccc(COc4ccc(C(=N)N)cc4)c3)c2)cc1`, the IC50 at Prothrombin (Bos taurus) is 730 nM. For the same compound, the APTT in the experiment with Plasma [2] was found to be 72 s; in the experiment on Plasma [3], 412 s; with Plasma [4], 83 s. Besides, the Ki on Prothrombin [11] is 570 nM; in experiment [6], 1400 nM; on Glandular kallikrein [10] it was 1600 nM.

In the case of `Cl.N=C(N)c1ccc(OCc2ccc(COc3ccc(C(=N)N)cc3I)cc2)c(I)c1`, on Prothrombin (Bos taurus), the IC50 was 1000 nM. The APTT was determined as 80 s in the experiment on Plasma [2] and 92 s in the experiment on Plasma [4]. Also, the Ki stood at 110 nM at Prothrombin [11], 2300 nM in experiment [6] and 610 nM at Glandular kallikrein [7]. For the same compound, the inhibition in the experiment listed under Cavia porcellus [8] was 29.8%; in the experiment filed under Cavia porcellus [9] it was 0%.

For the compound `Cl.N=C(N)c1ccc(OCc2cc(COc3ccc(C(=N)N)cc3)c3ccccc3c2)cc1`, the IC50 at Prothrombin (Bos taurus) was found to be 15000 nM. Moreover, the inhibition was more than 50% in the experiment listed under Cavia porcellus [1], 15.3% in the experiment filed under Cavia porcellus [8] and 5.6% in the experiment filed under Cavia porcellus [9]. Further, the values for the APTT in the experiment on Plasma [2], in the experiment with Plasma [3] and with Plasma [4] were 62 s, 147 s and 67 s, respectively. The values for the Ki (on Prothrombin [5]; in experiment [6]; at Glandular kallikrein [10]) were 5200 nM, 1800 nM and 1040 nM, respectively.

Regarding `Cl.N=C(N)c1ccc(OCc2cccc(-c3cccc(COc4ccc(C(=N)N)cc4Br)c3)c2)c(Br)c1`, the IC50 at Prothrombin (Bos taurus) is 10000 nM. Further, the APTT in the experiment on Plasma [2] is 62 s. Besides, the Ki on Prothrombin [11] was determined as 270 nM; in experiment [6] it was 250 nM; on Glandular kallikrein [10] it was 2200 nM.

These data come from ChEMBL document CHEMBL3271968, “Novel bis(benzamidino) compounds with an aromatic central link. Inhibitors of thrombin, pancreatic kallikrein, trypsin, and complement” (J Med Chem, 1976).
